Assay results published in publication PMC9119696 (Nature chemical biology, 2021).

How the values were obtained:
GST-Pin1 = GST-Pin1 (Homo sapiens, UniProt Q13526); test: Competitive fluorescence polarization; type: binding; conditions: 14 h incubation with recombinant full-length Pin1
Summary of the method: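 GST-Pin1 (250 nM) preincubated 14 h at 4 °C with compound and 5 nM N-terminal fluorescein-labelled peptide probe (Bth-D-pThr-Pip-Nal). Buffer: 10 mM HEPES, 10 mM NaCl, 1% glycerol pH 7.4, 10 µg ml-1 BSA, 0.01% Tween-20, 1 mM DTT. Ki calculated from probe concentration, 85% probe bound and Pin1 concentration. Kinact from dose- and time-dependent runs. n = 3 samples ± s.e.m.; 2 experiments.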

PATU-8988T WT Pin1 cells = test: 3D Matrigel dome antiproliferative assay; type: cell-based; conditions: 1 μM, 9-day treatment
Summary of the method: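 1,000 cells per Matrigel dome, one dome per well, left 15 min at 37 °C to solidify. Medium with test compound renewed every 3 days. After 9 days, 3D CellTiter-Glo was added and the plate shaken 1 h at room temperature before reading luminescence. n = 9 biological replicates per condition.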

PATU-8988T cells = test: Cell cycle analysis; type: cell-based; conditions: 2.5 μM, 4 days
Summary of the method: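 PATU-8988T cells treated 4 days with DMSO (0.1%), test compound or a non-covalent analogue (each 2.5 µM), with medium replaced on day 3; run in triplicate or more. Pulsed with 10 µM BrdU for 1 h, then fixed in 70% ethanol and denatured in 2 M HCl/0.5% Triton X-100 (30 min, RT). Neutralised with 0.1 M Na2B4O7 pH 8.5 and stained overnight at 4 °C with anti-BrdU-FITC. Counterstained with propidium iodide plus RNase A (each 50 µg ml-1) and analysed by FACS.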

Pin1 = test: Live cell competition pulldown; type: cell-based; conditions: PATU-8988T or HCT116 cells, 5 h
Summary of the method: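 2.5 million cells per 10-cm plate, dosed next day with DMSO or test compound (5 h, or as indicated). Cells washed in cold PBS, scraped and lysed in HEPES pH 7.4/NP-40 buffer with TCEP. Lysate (500 µg) incubated with desthiobiotin probe (1 µM, 1 h, 4 °C), then streptavidin agarose (1.5 h, 4 °C). Pin1 pulldown detected by immunoblot.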

GST-Pin1, sequence (Q13526 whole entry): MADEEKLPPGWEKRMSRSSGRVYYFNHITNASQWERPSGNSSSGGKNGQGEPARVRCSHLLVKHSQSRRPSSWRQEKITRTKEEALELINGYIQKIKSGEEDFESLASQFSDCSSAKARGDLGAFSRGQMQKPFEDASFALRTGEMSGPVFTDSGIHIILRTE

## CC(=O)N(CC(C)(C)C)C1CCS(=O)(=O)C1 (stereo not shown) [Sulfopin-AcA]
GST-Pin1
  competition in FP assay: inactive
PATU-8988T WT Pin1 cells
  antiproliferative activity in 3D Matrigel domes: showed no effect in any of the tested systems
PATU-8988T cells
  cells in S phase: did not show this effect
Pin1
  competition of Pin1 pulldown by DTB probe: unable to outcompete Pin1 pulldown
